HEK293 NFkB inh: lowers PMA/ionomycin-induced NF-kB signal in HEK293 cells; 0.21% of 62,000 active; HEK-293 NF-kB luciferase reporter, luminescence; inhibition, % at 3 µM; AID 465;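 active = inhibition above the mean of all tested compounds plus 3 SD, cut at about 40% in these data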;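 note: 0% = stimulated DMSO wells and 100% = 10 µM reference inhibitor 5653914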
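Reagent: PMA plus ionomycin mix as NF-kB-activating stimulus. Assay system: NF-kB luciferase reporter HEK-293 cells. Technique: luminescence from luciferase substrate reagent. Incubation: 1 h compound pre-incubation, 16 h PMA/ionomycin at 37 °C. Benchmarks: DMSO only as uninhibited control, 10 µM reference inhibitor as full inhibition. Repeats: tested once.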
Jurkat viability: reduces viability or proliferation of Jurkat cells. 1.2% of 56,000 active. inhibition, % at 4 µM. Jurkat E6.1 viability, ATP luminescence, 48 h;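 active = inhibition above the mean inhibition of all tested compounds plus 3 SD, cut at about 28% in these data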
DAT uptake mod: human DAT dopamine uptake with cocaine, either direction; B-score at 10 µM; LLC-PK1 hDAT cells, [14C]-dopamine uptake with cocaine IC80; actives deviate in either direction; 1.3% of 110,000 active; Q01959;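 active = Z score or B-score, a plate-position-corrected score, falls beyond the plate's 99.7% confidence bounds, in either direction; inactive = both scores lie inside the 99.7% bounds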;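 note: scored against the spread of the other compound wells on the same plate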
Target sequence (Q01959 whole entry, looked up): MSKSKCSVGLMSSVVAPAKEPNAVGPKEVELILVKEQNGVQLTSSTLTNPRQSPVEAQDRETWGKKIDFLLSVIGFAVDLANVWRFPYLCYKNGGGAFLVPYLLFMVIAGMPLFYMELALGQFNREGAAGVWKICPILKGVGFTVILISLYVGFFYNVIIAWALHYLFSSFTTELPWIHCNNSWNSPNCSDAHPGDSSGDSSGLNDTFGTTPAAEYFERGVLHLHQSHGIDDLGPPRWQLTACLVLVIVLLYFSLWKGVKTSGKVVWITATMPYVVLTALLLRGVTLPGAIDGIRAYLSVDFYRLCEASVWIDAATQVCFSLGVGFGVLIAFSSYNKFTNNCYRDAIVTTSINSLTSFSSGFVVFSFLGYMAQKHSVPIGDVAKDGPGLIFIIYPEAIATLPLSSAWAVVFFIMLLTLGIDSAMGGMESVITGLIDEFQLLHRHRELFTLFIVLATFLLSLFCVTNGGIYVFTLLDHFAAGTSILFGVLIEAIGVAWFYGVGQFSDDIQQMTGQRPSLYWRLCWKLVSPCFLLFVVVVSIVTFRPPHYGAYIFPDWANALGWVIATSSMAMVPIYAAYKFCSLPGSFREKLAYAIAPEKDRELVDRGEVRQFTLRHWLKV
M1 ag: M1 muscarinic receptor agonism; B-score at 10 µM; CHO-M1 cells, Fluo-4 calcium fluorescence, agonist mode; hits give high values; AID 626; 3% of 64,000 active;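 active = fluorescence rise, raw or as B-score row- and column-corrected plate score, outside the 99.7% band of its plate's samples, either direction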
M1 antag: antagonists of rat M1 muscarinic receptor; CHO-M1 cells, Fluo-4 calcium, ACh EC80 antagonist mode; hits give low values; P08482; 3.4% of 64,000 active; AID 628; B-score at 10 µM;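 active = calcium fluorescence response, raw or row-and-column corrected B-score, differing from the plate sample mean either way at a set confidence level, mostly lower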
D1 allo mod: allosterically modulates the human D1 dopamine receptor. AID 641. HEK293 D1, CRE-luciferase, dopamine EC30 potentiation; actives deviate in either direction. B-score at 10 µM. 5.9% of 58,000 active;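 active = luminescence count or its row- and column-corrected plate score outside the 99.7% band of the plate's sample wells, on either side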
M1 antag conf: confirmation of rat M1 muscarinic receptor antagonists | shares compounds with M1 antag | CHO-M1 cells, Fluo-4 calcium, ACh EC80 antagonism; hits give low values | calcium response (max-min fluorescence) at 10 µM | 43% of 1,700 active | AID 677;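 active = calcium response below the same-plate mean of wells given acetylcholine alone at its 80%-effect dose, minus 3 SD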;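 note: raw fluorescence intensity difference in arbitrary instrument units and not normalized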
mGluR4 antag: selectivity test for M1 antagonists: human mGluR4 receptor. fluorescence response (max-min) at 10 µM. CHO-mGluR4 calcium flux, Fluo-4 fluorescence, glutamate EC80; hits give low values. 0.9% of 1,700 active. shares compounds with M1 antag. AID 678;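 active = fluorescence response below the plate's average for near-maximal glutamate wells, less 3 SD of those wells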;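 note: raw unnormalized fluorescence span taken in the window right after glutamate addition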
Numbers without * were called inactive; nt = no result shown. Shown are actives, neighbours in structure and some others; about 7.6% of the full set was active somewhere.

SMILES	HEK293 NFkB inh	Jurkat viability	DAT uptake mod	M1 ag	M1 antag	D1 allo mod	M1 antag conf	mGluR4 antag
Cc1ccc(-c2nnc(CSc3nncn3N)o2)cc1	16	5	-0.45	0.5	-0.97	0.0039	nt	nt
CCOC(=O)c1cnc(-n2nc(C)cc2C)nc1NCc1ccccc1	9	2	0.96	1.2	-4.3*	3.1	405*	196
Nc1nnc(N2CCCCC2)s1	9	5	0.035	-0.11	0.47	0.33	nt	nt
CC12C=CC3(CN(Cc4ccccc4)C(=O)C3C1C(=O)NCc1ccco1)O2 (stereo not drawn)	5	nt	-0.83	-0.16	0.48	0.56	nt	nt
CC1CCN(CC(O)COC2CCC(C(C)(C)C)CC2)CC1 (stereo not drawn)	0	1	-0.052	-0.09	-4*	-1.3	481	230
COc1cccc(CN2C(=O)CCC2(C)C(=O)NC2CCCCC2)c1 (stereo not drawn)	10	3	0.19	-0.49	-3.5*	0.4	582	229
CCCCn1nnnc1NCc1ccc(N2CCCC2)cc1	-2	0	-0.26	-0.82	-3.7*	0.49	544	240
Cn1nnnc1SCC(=O)N1c2ccccc2Sc2ccc(Cl)cc21	-3	2	-0.42	0.0043	-2.7*	nt	446*	231
Cc1cccn2c(=O)c3cc(C(=O)NC4CCCC4)c(=N)n(C4CCCC4)c3nc12	24	nt	0.34	-0.098	-4.8*	-0.56	367*	258
CCOC(=O)CN1C(=O)C(CC)Oc2ccc(Cl)cc21 (stereo not drawn)	20	nt	0.52	-0.097	-3.6*	-0.43	672	152
Cc1c(NC2=C(Cl)C(=O)N(c3ccccc3)C2=O)c(=O)n(-c2ccccc2)n1C	21	8	-1.5	-0.36	-6.3*	-0.45	151*	195
O=C(CN1C(=O)c2ccccc2S1(=O)=O)NC1CCCCCC1	12	2	0.61	-0.58	-0.048	-0.79	nt	nt
COc1cc(OC)cc(OCC(O)Cn2cnc3cc(C)c(C)cc32)c1 (stereo not drawn)	14	2	1.4	-0.49	2.2	0.22	nt	nt
CN1C[C@@H]2C(c3ccccc3)C3(c4ccc(C#N)cc4)CC2(C3)[C@H]1c1ccccc1 (stereo partly drawn)	nt	nt	0.011	nt	nt	nt	nt	nt
C=CCOc1ccc2ccccc2c1/C=N/O	nt	nt	0.2	nt	nt	nt	nt	nt
Cn1c(SCCOc2ccc(Cl)cc2)nnc1-c1ccncc1	24	6	0.78	0.26	-0.37	0.45	nt	nt
COc1ccc(-c2c3c(nc4sc(C(=O)Nc5ccccc5)c(N)c24)CCC3)cc1	nt	nt	-0.85	nt	nt	nt	nt	nt
O=C(Nc1nc(-c2ccc(S(=O)(=O)N3CCCC3)cc2)cs1)C1COc2ccccc2O1 (stereo not drawn)	34	13	-0.0025	-1.9	-8.7*	-1.7	559	206
CCc1ccc2nc(NC3=NCN(CCCN4CCOCC4)CN3)nc(C)c2c1	4	6	nt	-0.98	-3.7*	0.75	344*	182
CC(=O)N1CCc2c(sc(NC(=O)c3ccc(S(=O)(=O)N(C)C)cc3)c2C#N)C1	14	0	0.41	-0.34	0.23	0.19	nt	nt
Cc1nc2cc(C(=O)NCCN3CCOCC3)ccc2n1-c1ccc(F)cc1F	18	5	-0.91	-0.45	0.55	0.58	nt	nt
O=C(Nc1ccccc1Cl)c1cc(S(=O)(=O)N2CCCC(C(=O)O)C2)ccc1F (stereo not drawn)	15	nt	-1.1	-0.087	-3.5*	-0.0075	529*	248
O=C(NCCCN1CCN(c2cccc(Cl)c2)CC1)C1CCC(=O)N1Cc1ccccc1Cl (stereo not drawn)	5	12	nt	-0.79	-2*	-1.4	532	244
COc1ccc2nc(NC(=O)CSc3nnc(-c4ccoc4C)n3C)sc2c1	-7	-2	-0.5	-0.31	-11*	0.33	492	185
C=CCOn1c(=O)c(=O)n(OCc2ccccc2)c2ccccc21	12	1	1.9	-0.28	-2.6*	-0.0079	632	256
CCOC(=O)N1CCN(C(=O)c2sc3nc(-c4ccc(F)cc4)cn3c2C)CC1	14	-2	nt	0.19	-1	nt	nt	nt
